Active and inactive are the calls of the source. The rule behind the calls is not given here.
Tests used:
[1] = Photo stability of compound in saline at 10 uM irradiated with UV for 3 hrs by HPLC analysis; type: physicochemical; details: buffer
How it was run: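 Compounds in DMSO diluted into buffered aqueous solution pH 7.4 to a final 10 µM. Irradiated in 1 cm quartz cells by a 150 W UV lamp at 20 cm for 3 h; dark controls held at 37 °C. Aliquots analysed by UHPLC on C18 with TFA water/ACN gradient: 220 nm for loss of parent, 550 nm for phenazine/phenazinium dimers.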

[2] = target: T1, Voltage-gated potassium channel, KQT; KCNQ2(Kv7.2)/KCNQ3(Kv7.3) (Homo sapiens) (UniProt O43526+O43525); assay: Activation of Kv7.2/Kv7.3 channel (unknown origin) expressed in CHO cells assessed as half activation potential measured after 24 hrs by whole cell patch clamp based electrophysiological method; details: filed as activator
[3] = target: T1, Voltage-gated potassium channel, KQT; KCNQ2(Kv7.2)/KCNQ3(Kv7.3) (Homo sapiens); assay: Activation of Kv7.2/Kv7.3 channel (unknown origin) expressed in CHO cells at -80 mV measured after 24 hrs by whole cell patch clamp based electrophysiological method; details: filed as activator
[4] = test system: Mus musculus; assay: Anticonvulsant activity in PTZ induced C57BL/6 mouse acute seizure model assessed as seizure score at 0.3 mg/kg, ip pretreated for 30 mins followed by PTZ injection and measured upto 30 mins by Liittjohann's scale analysis; type: functional; details: time 60 min, 1 h
How it was run: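 Male C57Bl/6 mice, drug in saline with 2% Tween-20 and 2% PEG-400, given i.p. at 0.01 mL/g 30 min before PTZ (100 mg/kg s.c. in saline). Animals watched in clear boxes for 30 min. Maximal severity was scored on the revised Lüttjohann 9-point scale (0 whisker trembling to 8 wild jumping). Group mean reported.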

[5] = Toxicity in PTZ induced C57BL/6 mouse acute seizure model assessed as in mortality at 0.3 mg/kg, ip; type: organism-based; details: in vivo
How it was run: (§1)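 Male C57Bl/6 mice were pretreated i.p. with drug in saline containing 2% Tween-20 and 2% PEG-400, 30 min before PTZ (100 mg/kg s.c.). Vehicle controls received the vehicle alone. Survival was recorded as animals alive at the end of the 60 min observation period after PTZ and expressed as percent (surviving/total) per group.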

[6] = Toxicity in PTZ induced C57BL/6 mouse acute seizure model assessed as mortality at 1 mg/kg, ip; type: organism-based; details: in vivo; how it was run: as §1
[7] = target: T1, Voltage-gated potassium channel, KQT; KCNQ2(Kv7.2)/KCNQ3(Kv7.3) (Homo sapiens); assay: Activation of Kv7.2/Kv7.3 channel (unknown origin) expressed in CHO cells assessed as leftward shift change in half activation potential at 1 uM measured after 24 hrs by whole cell patch clamp based electrophysiological method; details: filed as activator
[8] = test system: Mus musculus; assay: Anticonvulsant activity in PTZ induced C57BL/6 mouse acute seizure model assessed as seizure score at 3 mg/kg, ip pretreated for 30 mins followed by PTZ injection and measured upto 30 mins by Liittjohann's scale analysis; type: functional; details: time 60 min, 1 h
How it was run: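 Male C57Bl/6 mice given drug i.p. in saline with 2% Tween-20 and 2% PEG-400 (0.01 mL/g), 30 min before PTZ 100 mg/kg s.c. Observed in Plexiglass boxes for 30 min. Maximal severity scored on the revised Lüttjohann 9-point scale (0–8), latency to maximal seizure recorded. One-way ANOVA with Tukey.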

[9] = target: T1, Voltage-gated potassium channel, KQT; KCNQ2(Kv7.2)/KCNQ3(Kv7.3) (Homo sapiens); assay: Activation of Kv7.2/Kv7.3 channel (unknown origin) expressed in CHO cells assessed as slope of fluorescent signal at 10 uM by FluxOR fluorescent dye based assay; type: cell-based; details: filed as activator
How it was run: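 CHO clone stably expressing Kv7.2/Kv7.3 (PiggyBac, puromycin 4 µg/mL), seeded 1.6 × 10^4 cells/well on poly-D-lysine, assayed 24 h later. FluxOR II thallium flux, wash method, ex 485/em 520 nm. Tl+ stimulus buffer added after 5 s, read every 1 s for 50 s. Initial slope taken from 5–15 s. Vehicle 0.1% DMSO, 10 µM retigabine reference; only runs with Z' > 0.5 kept; ≥3 experiments.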

## CCCCCCCC(=O)Nc1ccc(NCc2ccc(C(F)(F)F)cc2)cc1N
[1]
  Stability: Stable

## CC(C)(C)CC(=O)Nc1ccc(NCc2ccc(C(F)(F)F)cc2)c(F)c1N
[2]
  V1/2: -30.2 mV
[3]
  Activity: Active
[4]
  Activity: 6
[5]
  Activity: 87%
[6]
  Activity: 100%

## CCOC(=O)Nc1ccc(NCc2ccc(C(F)(F)F)cc2)c(F)c1N
[7]
  delta(V1/2): 40 mV
[3]
  Activity: Active

## CC(C)(C)CC(=O)Nc1ccc(NCc2c(F)cccc2F)cc1N
[1]
  Stability: Stable

## CCOC(=O)Nc1ccc(NCc2ccc(F)cc2)cc1N
[3]
  Activity: Active

## CC(C)(C)CC(=O)Nc1ccc(NCc2ccc(C(F)(F)F)cc2)cc1N1CCCC1
[1]
  Stability: Unstable

## CCCCCCC(=O)Nc1ccc(NCc2ccccc2F)cc1N
[1]
  Stability: Stable

## CCCCCCC(=O)Nc1ccc(NCc2ccccc2)cc1N
[1]
  Stability: Stable

## O=C1c2ccccc2C(Cc2ccncc2)(Cc2ccncc2)c2ccccc21
[8]
  Activity: 7.3

## CC(C)(C)CC(=O)Nc1ccc(NCc2ccc(C(F)(F)F)cc2)cc1N1CCCCC1
[1]
  Stability: Unstable

## CC(C)(C)CC(=O)Nc1ccc(NCc2ccc(C(F)(F)F)cc2)cc1N
[1]
  Stability: Stable

## CCCCCCC(=O)Nc1ccc(NCc2ccc(C(F)(F)F)cc2)cc1N
[1]
  Stability: Stable

## Nc1cc(NCc2ccc(C(F)(F)F)cc2)ccc1NC(=O)CCC1CCCCC1
[1]
  Stability: Stable

## CCCCCCC(=O)Nc1ccc(CCc2ccc(C(F)(F)F)cc2)cc1N
[9]
  Activity: 0.0087

From ChEMBL document CHEMBL5126610, “Beyond Retigabine: Design, Synthesis, and Pharmacological Characterization of a Potent and Chemically Stable Neuronal Kv7 Channel Activator with Anticonvulsant Activity” (J Med Chem, 2022)
